Experimental data of several laboratories.
Compare with care: the assays were run in different laboratories.
Target: Mitogen-activated protein kinase kinase kinase 7 (MAP3K7, Homo sapiens, UniProt O43318)
One construct used (O43318 1-606): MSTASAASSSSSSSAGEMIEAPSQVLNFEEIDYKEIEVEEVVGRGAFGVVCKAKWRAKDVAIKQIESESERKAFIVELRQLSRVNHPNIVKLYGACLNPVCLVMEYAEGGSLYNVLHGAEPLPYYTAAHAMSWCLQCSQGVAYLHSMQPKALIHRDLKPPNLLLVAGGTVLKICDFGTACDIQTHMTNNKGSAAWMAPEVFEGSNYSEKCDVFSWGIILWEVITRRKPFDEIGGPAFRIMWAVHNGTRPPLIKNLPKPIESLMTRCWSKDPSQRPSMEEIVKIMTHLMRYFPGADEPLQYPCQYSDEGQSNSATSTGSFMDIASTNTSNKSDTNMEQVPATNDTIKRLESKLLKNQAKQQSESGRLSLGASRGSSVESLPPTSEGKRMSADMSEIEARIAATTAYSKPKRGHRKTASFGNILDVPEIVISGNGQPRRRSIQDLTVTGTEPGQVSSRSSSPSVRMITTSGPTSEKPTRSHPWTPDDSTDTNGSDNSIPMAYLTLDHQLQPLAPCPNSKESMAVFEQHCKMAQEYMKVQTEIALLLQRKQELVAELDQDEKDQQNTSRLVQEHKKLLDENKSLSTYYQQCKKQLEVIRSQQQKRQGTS

| SMILES | observed | action | technique | concentration | endpoint | result |
| --- | --- | --- | --- | --- | --- | --- |
| Cc1ccc(Nc2nccc(N(C)c3ccc4c(C)n(C)nc4c3)n2)cc1S(N)(=O)=O | enzyme activity | inhibitor |  | 10 µM | inhibition | -4% |
| COc1cccc2c(NCc3ccccc3)nc(-n3c(N)nc4ccccc43)nc12 | target engagement in cells | inhibitor | chemoproteomics | 20 mM | inhibition | -6.3% |
| CCCOc1ccc([C@H]2[C@H](C(=O)O)[C@@H](c3ccc4c(c3)OCO4)CN2CC(=O)Nc2c(CC)cccc2CC)cc1 | cell-free assay |  | competition with immobilised ligand | 1 µM | remaining binding | 100% |
| Cc1ccc(C(=O)NCc2ccsc2)cc1C#Cc1cn(C(C)C)c2ncnc(N)c12 | enzyme activity | inhibitor |  | 1 µM | activity vs control | 112% |
| Nc1ncnc2occ(-c3ccc(NC(=O)Nc4cc(C(F)(F)F)ccc4F)cc3)c12 | cell-free assay | inhibitor |  | 20 µM | remaining signal | 3.7% |
| CCN(CC)c1ccc(C2=NNC(=O)CC2C)cc1[N+](=O)[O-] (stereo not drawn) | enzyme activity | inhibitor |  | 10 µM | remaining activity | 107% |
| CCCS(=O)(=O)Nc1ccc(F)c(C(=O)c2c[nH]c3ncc(-c4ccc(Cl)cc4)cc23)c1F | enzyme activity | inhibitor |  | 1 µM | inhibition | < 10% |
| O=c1nc(-c2ccccn2)sc2ccccc12 | binding |  | competition with immobilised ligand | 1 µM | remaining binding | 78% |
| CS(=O)(=O)CCNCc1ccc(-c2ccc3ncnc(Nc4ccc(OCc5cccc(F)c5)c(Cl)c4)c3c2)o1 | cell-free assay |  |  | 0.5 µM | remaining signal | 89% |
| c1ccc(CNc2nc(N3CCOc4ccccc43)nc3c2CCCC3)cc1 | target engagement in cells | inhibitor | chemoproteomics | 20 mM | inhibition | -10.3% |
| COc1cc(Nc2cnc(C#N)c(O[C@H](C)CN(C)C)n2)ncc1-c1cnn(C)c1 | enzyme activity | inhibitor | radiometric | 10 µM | remaining activity | 53% |
| Cn1c(=O)n(-c2ccc(C(C)(C)C#N)cc2)c2c3cc(-c4cnc5ccccc5c4)ccc3ncc21 | enzyme activity | inhibitor |  | 10 µM | remaining activity | 67% |
| FC(F)(F)Oc1cccc(-c2cnc3ccc(-c4ccncc4)nn23)c1 | enzyme activity | inhibitor | radiometric | 1 µM | activity vs control | 58% |
| C[C@@]1(Cc2ccc(C#N)cc2)C(=O)N(c2cc(Cl)cc(Cl)c2)c2ncc(C(=O)NC3(c4nc(C5CCC5)no4)CC3)n21 | cell-free assay |  | competition with immobilised ligand | 1 µM | remaining binding | 96% |
| O=C1NC(=O)c2cc(Nc3ccc(F)cc3)c(Nc3ccc(F)cc3)cc21 | cell-free assay |  |  | 0.5 µM | remaining signal | 98.8% |
| CN1CC(Oc2cnc(C#N)cc2-c2ccn3nc(NC(=O)C4CC4)cc3c2)C1 | enzyme activity | inhibitor |  | 1 µM | inhibition | 8% |
| Cc1cc(-n2nc(Cc3cc(F)cc(C(F)(F)F)c3)nc2C)ccc1C(N)=O | cell-free assay |  | competition with immobilised ligand | 1 µM | remaining binding | 100% |
| CCN(CC)CCNC(=O)c1c(C)[nH]c(/C=C2\C(=O)Nc3ccc(F)cc32)c1C | enzyme activity | inhibitor |  | 0.3 µM | inhibition | 52% |
| CC(C)(O)[C@H]1CC[C@H](Nc2ccc3ncc(-c4cccc(C(F)(F)F)c4)n3n2)CC1 | enzyme activity | inhibitor |  | 1 µM | remaining activity | 107% |
| Cc1cc(C)c(-n2ccn3nc(-c4cccnc4)cc23)cc1NC(=O)c1cc(C#N)cc(S(F)(F)(F)(F)F)c1 | cell-free assay |  | competition with immobilised ligand | 0.1 µM | remaining binding | 66.2% |
| O=C(Nc1cnn(-c2csc(C(=O)NC3COC3)c2)c1)Nc1ccccc1Cl | enzyme activity | inhibitor |  | 5 µM | remaining activity | 98% |
| CN(c1ccnc(CNc2nc(Nc3ccc4c(c3)CC(=O)N4)ncc2C(F)(F)F)n1)S(C)(=O)=O | cell-free assay |  | competition with immobilised ligand | 1 µM | remaining binding | 48% |
| COc1cc2ncnc(Nc3ccc(F)c(Cl)c3)c2cc1OCCCN1CCOCC1 | cell-free assay |  |  | 0.5 µM | remaining signal | 91.3% |
| CO[C@@H](C)c1c(Nc2ccc([C@H](N(C)C(=O)C3CCS(=O)(=O)CC3)C(F)(F)F)cc2)cnc2cc(Cl)nn12 | cell-free assay |  | competition with immobilised ligand | 1 µM | remaining binding | 89% |
| Oc1cccc(-c2nc(N3CCOCC3)c3oc4ncccc4c3n2)c1 | enzyme activity | inhibitor |  | 10 µM | remaining activity | 79% |
| CN(C(=O)c1ccccc1)c1cc(N(C)c2ccc3c(c2)CCc2ccc(C(=O)NCCN4CCOCC4)cc2C3=O)ccc1F | cell-free assay |  | competition with immobilised ligand | 1 µM | remaining binding | 100% |
| Cc1sc(C(=O)NC2COC2)cc1-n1cc(NC(=O)Nc2c(F)cccc2Cl)cn1 | enzyme activity | inhibitor |  | 10 µM | remaining activity | 98.4% |
